Results on two compounds are retold here after ChEMBL document CHEMBL4350993, “Dipropargyl substituted diphenylpyrimidines as dual inhibitors of monoamine oxidase and acetylcholinesterase” (Eur J Med Chem, 2019).

The source made the active and inactive calls. No cut-off for these calls is given here.

Series [1] in a line: Cytotoxicity against human SH-SY5Y cells assessed as cell viability at 25 uM measured after 24 hrs by MTT assay relative to control. The format is cell-based. As to conditions: read-out: Activity. The gist of the method: (§1)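 SH-SY5Y cells, about 10,000/well, grown 24 h in DMEM/F-12 with 10% FBS, horse serum and 1% penicillin. Exposed to compound at 1, 5 or 25 μM for 24 h, serum-free, at 37 °C, 5% CO2. MTT added, 4 h at 37 °C, formazan dissolved in DMSO, OD read at 595 nm. Viability expressed relative to control.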
In general terms: Tetrazolium dyes change colour on reduction, which living cells bring about.

Series [2] is described as follows: Metal chelating activity of the compound assessed as formation of Cu2+ complex at 50 uM by UV-vis spectrophotometric analysis. Put shortly:
(§2)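 Absorption spectra recorded by UV–vis spectrophotometry for compound alone (50 μM final) and with CuSO₄, FeSO₄ or FeCl₃ (50 μM final); chelation judged from spectral change.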

Series [3] relates to SH-SY5Y. Kind of series: Inhibition of ROS generation in human SH-SY5Y cells at 5 uM measured after 24 hrs by DCF-DA dye based fluorescence assay relative to control. The format is functional. Put shortly:
(§3)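 SH-SY5Y cells, about 10,000/well, grown 24 h in DMEM/F-12 with 10% FBS, horse serum and 1% penicillin. Washed with PBS, then exposed to compound without FBS for 24 h (1, 5, 25 μM). Rinsed three times in PBS, loaded with H2DCF-DA (50 μM) for 30 min at 37 °C, rinsed again. Fluorescence read at ex 478 / em 518 nm.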

The subject of series [4] is SH-SY5Y. Kind of series: Neuroprotective activity against 6-OHDA induced toxicity in human SH-SY5Y cells assessed as cell viability at 1 uM preincubated for 4 hrs followed by 6-OHDA addition and measured after 24 hrs by MTT assay (reference value: 48.52 %). The series is classed as functional. Particulars: read-out: Activity.
Series [5] concerns SH-SY5Y. As to the kind of experiment: Inhibition of ROS generation in human SH-SY5Y cells at 25 uM measured after 24 hrs by DCF-DA dye based fluorescence assay relative to control. The series is classed as functional. Put shortly:
as §3

The nature of series [6]: Cytotoxicity against human SH-SY5Y cells assessed as cell viability at 5 uM measured after 24 hrs by MTT assay relative to control. The series is classed as cell-based. Particulars: read-out: Activity. The gist of the method: as §1
A short description of series [7]: Metal chelating activity of the compound assessed as formation of Fe3+ complex at 50 uM by UV-vis spectrophotometric analysis. Put shortly:
as §2

For series [8], the system named is SH-SY5Y. Kind of series: Neuroprotective activity against 6-OHDA induced toxicity in human SH-SY5Y cells assessed as cell viability at 5 uM preincubated for 4 hrs followed by 6-OHDA addition and measured after 24 hrs by MTT assay (reference value: 48.52 %). Particulars: read-out: Activity. The series is classed as functional.
Series [9] can be described thus: Octanol/water partition coefficient, logP of compound. The format is physicochemical.
Series [10] concerns the target Acetylcholinesterase (Electrophorus electricus) (UniProt O42275). As to the kind of experiment: Reversible inhibition of electric eel AChE assessed as recovery of enzyme activity at 10 times IC50 using acetylcholine as substrate relative to control.
A short description of series [11]: Metal chelating activity of the compound assessed as formation of Fe2+ complex at 50 uM by UV-vis spectrophotometric analysis. Put shortly: as §2
Series [12] has as its target Acetylcholinesterase (Electrophorus electricus) (UniProt O42275). Kind of series: Reversible inhibition of electric eel AChE assessed as recovery of enzyme activity at 100 times IC50 using acetylcholine as substrate relative to control.
In series [13] the test system is SH-SY5Y. As to the kind of experiment: Inhibition of ROS generation in human SH-SY5Y cells at 1 uM measured after 24 hrs by DCF-DA dye based fluorescence assay relative to control. The series is classed as functional. Put shortly:
as §3

The target in series [14] is T1, Amine oxidase [flavin-containing] B (Homo sapiens, UniProt P27338).
T1 sequence (P27338 whole entry): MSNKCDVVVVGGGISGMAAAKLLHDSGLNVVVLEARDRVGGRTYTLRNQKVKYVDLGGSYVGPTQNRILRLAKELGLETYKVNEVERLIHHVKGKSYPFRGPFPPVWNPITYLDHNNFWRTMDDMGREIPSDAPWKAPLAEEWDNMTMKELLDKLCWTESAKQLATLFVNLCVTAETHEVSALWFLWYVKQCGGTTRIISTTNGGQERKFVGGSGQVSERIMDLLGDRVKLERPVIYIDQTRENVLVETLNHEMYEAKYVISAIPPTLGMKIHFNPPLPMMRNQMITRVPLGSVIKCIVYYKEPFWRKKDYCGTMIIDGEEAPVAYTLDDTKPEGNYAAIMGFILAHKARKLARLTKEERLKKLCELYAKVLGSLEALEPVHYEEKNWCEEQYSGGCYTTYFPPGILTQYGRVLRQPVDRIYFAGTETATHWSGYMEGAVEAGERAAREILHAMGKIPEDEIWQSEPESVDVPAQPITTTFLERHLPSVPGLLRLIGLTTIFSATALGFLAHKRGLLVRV
Kind of series: Inhibition of human recombinant microsomal MAO-B expressed in baculovirus infected BTI-TN-5B1-4 cells assessed as reduction in production of H202 using p-tyramine as substrate incubated for 30 mins followed by substrate addition by horse radish peroxidase/Amplex red reagent based fluorescence assay. The format is cell-based.

Series [15] relates to SH-SY5Y. As to the kind of experiment: Neuroprotective activity against 6-OHDA induced toxicity in human SH-SY5Y cells assessed as cell viability at 25 uM preincubated for 4 hrs followed by 6-OHDA addition and measured after 24 hrs by MTT assay (reference value: 48.52 %). As to conditions: read-out: Activity. The format is functional.
The target of another series is Acetylcholinesterase (Electrophorus electricus, UniProt O42275). As to the kind of experiment: Inhibition of electric eel AChE assessed as reduction in production of H202 using acetylcholine as substrate incubated for 15 mins followed by substrate addition by horse radish peroxidase/Amplex red reagent based fluorescence assay.
Chain of Acetylcholinesterase (O42275 whole entry): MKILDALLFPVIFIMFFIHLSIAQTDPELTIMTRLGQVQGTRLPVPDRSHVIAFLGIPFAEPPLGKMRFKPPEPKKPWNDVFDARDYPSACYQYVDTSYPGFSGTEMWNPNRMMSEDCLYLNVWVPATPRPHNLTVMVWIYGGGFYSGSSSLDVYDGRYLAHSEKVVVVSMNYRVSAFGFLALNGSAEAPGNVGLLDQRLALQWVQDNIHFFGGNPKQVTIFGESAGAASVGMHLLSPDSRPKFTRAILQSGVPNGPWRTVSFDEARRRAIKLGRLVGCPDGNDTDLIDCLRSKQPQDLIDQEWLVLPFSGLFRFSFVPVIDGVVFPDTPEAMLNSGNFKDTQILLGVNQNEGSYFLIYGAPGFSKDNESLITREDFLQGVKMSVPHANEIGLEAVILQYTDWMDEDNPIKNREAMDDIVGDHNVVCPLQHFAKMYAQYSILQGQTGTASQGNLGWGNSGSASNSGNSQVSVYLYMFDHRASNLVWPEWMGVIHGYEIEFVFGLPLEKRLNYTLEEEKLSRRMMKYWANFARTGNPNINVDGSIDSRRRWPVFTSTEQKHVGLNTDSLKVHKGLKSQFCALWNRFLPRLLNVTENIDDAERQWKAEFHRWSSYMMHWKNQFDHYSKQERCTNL
The target in series [16] is Acetylcholinesterase (Electrophorus electricus) (UniProt O42275). As to the kind of experiment: Reversible inhibition of electric eel AChE assessed as recovery of enzyme activity at IC50 using acetylcholine as substrate relative to control.
Chain of Acetylcholinesterase (Electrophorus electricus) (O42275 24-633 limits assumed): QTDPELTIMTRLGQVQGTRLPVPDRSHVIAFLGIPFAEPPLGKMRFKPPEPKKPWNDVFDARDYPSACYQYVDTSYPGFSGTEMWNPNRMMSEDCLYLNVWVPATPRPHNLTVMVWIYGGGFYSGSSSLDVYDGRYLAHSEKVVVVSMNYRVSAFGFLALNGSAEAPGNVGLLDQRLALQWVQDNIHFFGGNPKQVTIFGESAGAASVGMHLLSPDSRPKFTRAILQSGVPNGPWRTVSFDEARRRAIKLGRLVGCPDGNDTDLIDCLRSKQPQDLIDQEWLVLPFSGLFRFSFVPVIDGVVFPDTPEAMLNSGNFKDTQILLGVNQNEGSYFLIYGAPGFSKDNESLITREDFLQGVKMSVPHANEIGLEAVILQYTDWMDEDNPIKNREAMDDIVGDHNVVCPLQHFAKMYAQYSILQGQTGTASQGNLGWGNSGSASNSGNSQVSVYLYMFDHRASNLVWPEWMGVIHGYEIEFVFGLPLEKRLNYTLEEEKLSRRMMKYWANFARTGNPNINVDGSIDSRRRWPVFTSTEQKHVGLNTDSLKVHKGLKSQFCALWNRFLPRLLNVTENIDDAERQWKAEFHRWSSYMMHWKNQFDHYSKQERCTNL
The species named for another series is Homo sapiens. As to the kind of experiment: Selectivity index, ratio of IC50 for human recombinant microsomal MAO- A expressed in baculovirus infected BTI-TN-5B1- 4 cells using p-tyramine as substrate to IC50 for human recombinant microsomal MAO- B expressed in baculovirus infected BTI-TN-5B1- 4 cells using p-tyramine as substrate by horse radish peroxidase/Amplex red reagent based fluorescence assay. Put shortly:
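Recombinant hMAO-A (1.1 µg) or hMAO-B (7.5 µg) preincubated with inhibitor over a concentration range for 30 min at 37 °C in 0.05 M sodium phosphate, pH 7.4. Reaction started with 1 mM p-tyramine, 200 µM Amplex Red and 1 U/mL HRP (final concentrations). H₂O₂ was read by fluorescence (ex 545/em 590 nm) after 30 min dark incubation. Background without enzyme was subtracted; vehicle served as control.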

Series [17] concerns the target Acetylcholinesterase (Electrophorus electricus) (UniProt O42275). As to the kind of experiment: Reversible inhibition of electric eel AChE assessed as recovery of enzyme activity at 0.1 times IC50 using acetylcholine as substrate relative to control.
Series [18] concerns the target T2, Amine oxidase [flavin-containing] A (Homo sapiens, UniProt P21397).
T2 sequence (P21397 whole entry): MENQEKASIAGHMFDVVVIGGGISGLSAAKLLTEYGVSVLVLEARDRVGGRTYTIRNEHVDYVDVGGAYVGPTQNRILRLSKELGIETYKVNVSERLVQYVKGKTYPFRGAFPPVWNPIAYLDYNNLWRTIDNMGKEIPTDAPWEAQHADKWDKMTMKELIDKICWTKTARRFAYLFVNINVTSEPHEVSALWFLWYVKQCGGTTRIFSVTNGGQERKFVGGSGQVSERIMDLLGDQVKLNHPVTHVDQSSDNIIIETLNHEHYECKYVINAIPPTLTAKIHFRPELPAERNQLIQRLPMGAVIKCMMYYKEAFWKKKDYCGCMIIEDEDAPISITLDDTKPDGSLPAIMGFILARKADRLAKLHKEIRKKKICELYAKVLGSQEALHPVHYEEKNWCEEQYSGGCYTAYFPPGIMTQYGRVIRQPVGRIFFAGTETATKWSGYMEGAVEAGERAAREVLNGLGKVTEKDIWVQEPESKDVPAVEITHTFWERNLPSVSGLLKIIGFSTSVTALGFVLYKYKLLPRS
Kind of series: Inhibition of human recombinant microsomal MAO-A expressed in baculovirus infected BTI-TN-5B1-4 cells assessed as reduction in production of H202 using p-tyramine as substrate incubated for 30 mins followed by substrate addition by horse radish peroxidase/Amplex red reagent based fluorescence assay. The series is classed as cell-based. Particulars: read-out: IC50.

A short description of series [19]: Cytotoxicity against human SH-SY5Y cells assessed as cell viability at 1 uM measured after 24 hrs by MTT assay relative to control. As to conditions: read-out: Activity. The series is classed as cell-based. The gist of the method: as §1
Series [20] deals with Acetylcholinesterase (Electrophorus electricus) (UniProt O42275). As to conditions: at 1 to 5 µM.

Take `C#CCOc1ccc(-c2cc(-c3ccc(OCC#C)cc3)nc(N)n2)cc1`: the viability at 24 h, 25 µM in series [1] was 72.6%. The outcome in series [2], in series [7] and in [11] was inactive. This compound also yielded an inhibition at 5 µM with SH-SY5Y [3] of 30%. For the same compound, the viability at 1 µM in the series on SH-SY5Y [4] is 66.6%. This compound came in with an inhibition at 25 µM with SH-SY5Y [5] of 25.9%. Besides, in [6], the viability at 24 h, 5 µM was determined as 73%. Further, the viability at 5 µM with SH-SY5Y [8] worked out at 62.4%. This compound also showed a logP in series [9] of 4.52. Also, the inhibition in series [10] came out at 10.2%; in series [12] it was 3.4%; in [16], 42.4%; in [17], 66.5%. This compound also displayed an inhibition at 1 µM in the series with SH-SY5Y [13] of 89.8%. For the same compound, the values for the IC50 (in series [14]; at Acetylcholinesterase; in series [18]) were 3.3 µM, 1.35 µM and 32.1 µM, respectively. Further, the viability at 25 µM with SH-SY5Y [15] came out at 53.6%. Further, in the series listed under Homo sapiens, the Ratio IC50 amounted to 9.7. In addition, the viability at 24 h, 1 µM in series [19] came to 79%.

Consider `C#CCOc1ccc(-c2cc(-c3cccc(OCC#C)c3)nc(N)n2)cc1`, for which the viability at 24 h, 25 µM in [1] was determined as 69.2%. Further, the result in series [2], in series [7] and in [11] was inactive. Further, at 5 µM the inhibition in the series on SH-SY5Y [3] was 47.2%. Also, the viability at 1 µM in the series with SH-SY5Y [4] amounted to 60.5%. In the series with SH-SY5Y [5], this compound gave an inhibition at 25 µM of 41%. For the same compound, in [20], the inhibition result is “Active”. Further, the viability at 24 h, 5 µM in series [6] was determined as 79.6%. Further, the viability at 5 µM with SH-SY5Y [8] is 59.5%. This compound had a logP in series [9] of 4.51. The inhibition in [10] amounted to 12.3%; in series [12] it was 7.35%; in [16] it was 41.8%; in series [17], 82.8%. The inhibition at 1 µM in the series on SH-SY5Y [13] came out at 68.3%. Besides, the IC50 amounted to 1.49 µM in [14], 1.74 µM on Acetylcholinesterase and 24.1 µM in series [18]. In addition, in the series with SH-SY5Y [15], the viability at 25 µM came out at 52.3%. For the same compound, the Ratio IC50 in the series listed under Homo sapiens is 16.1. In addition, in [19], the viability at 24 h, 1 µM stood at 87.3%.

For orientation: inhibition means the change of the read-out against control, counted positive when it falls. One may read the logP as the decadic logarithm of the partition coefficient of the neutral form, usually between octanol and water. One may read the IC50 as the concentration that inhibits the measured activity by half.
